Data: ChEMBL document CHEMBL1125821, “Pyrimido[5,4-b]indole derivatives. 1. A new class of potent and selective alpha 1 adrenoceptor ligands” (J Med Chem, 1991)

Columns and labels:
[1] = molecular target: T1, Alpha-1A adrenergic receptor (Rattus norvegicus, UniProt P43140); assay: Binding affinity measured for alpha-1 adrenergic receptor by displacement of [3H]prazosin from rat cortical membranes; type: cell membranes, Membrane
T1 sequence (P43140 whole entry): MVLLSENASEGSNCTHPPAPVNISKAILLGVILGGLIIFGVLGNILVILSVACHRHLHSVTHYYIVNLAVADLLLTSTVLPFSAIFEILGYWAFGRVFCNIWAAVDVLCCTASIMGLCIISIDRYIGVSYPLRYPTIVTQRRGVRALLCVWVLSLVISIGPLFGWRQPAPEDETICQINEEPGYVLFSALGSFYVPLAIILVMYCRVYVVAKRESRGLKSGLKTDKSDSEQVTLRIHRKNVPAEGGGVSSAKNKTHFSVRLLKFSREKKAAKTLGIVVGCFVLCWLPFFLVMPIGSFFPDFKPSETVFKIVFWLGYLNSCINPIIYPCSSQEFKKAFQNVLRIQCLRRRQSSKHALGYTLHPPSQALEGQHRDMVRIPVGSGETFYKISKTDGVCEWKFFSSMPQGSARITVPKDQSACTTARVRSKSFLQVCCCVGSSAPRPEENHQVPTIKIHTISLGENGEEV

[2] = molecular target: T2, 5-hydroxytryptamine receptor 1A (Rattus norvegicus, UniProt P19327); assay: Binding affinity for 5-hydroxytryptamine 1A receptor measured by displacing [3H]8-OH-DPAT from rat cortical membranes
T2 sequence (P19327 whole entry): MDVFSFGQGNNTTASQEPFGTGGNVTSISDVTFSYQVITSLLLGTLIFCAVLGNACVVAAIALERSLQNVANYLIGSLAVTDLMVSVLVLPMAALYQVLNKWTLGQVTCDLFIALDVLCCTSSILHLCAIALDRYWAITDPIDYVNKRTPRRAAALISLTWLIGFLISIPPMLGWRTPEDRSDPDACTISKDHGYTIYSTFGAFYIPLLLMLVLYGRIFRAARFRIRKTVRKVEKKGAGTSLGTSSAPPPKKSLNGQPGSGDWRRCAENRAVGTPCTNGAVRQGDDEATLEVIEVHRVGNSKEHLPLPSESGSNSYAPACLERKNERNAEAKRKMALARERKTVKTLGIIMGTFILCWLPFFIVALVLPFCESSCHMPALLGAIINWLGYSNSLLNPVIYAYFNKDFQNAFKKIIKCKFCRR
Method in brief: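 Rat hippocampus or cortex membranes; 1 nM [3H]-8-OH-DPAT; nonspecific binding set with 1 μM serotonin. Incubated with competing drug 45–60 min at 37 °C in buffer, then vacuum-filtered on glass-fiber filters and washed with ice-cold buffer. IC50 from nonlinear fit of competition curves, mean of 3–7 experiments. Ki by Cheng–Prusoff.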

[3] = molecular target: T1, Alpha-1A adrenergic receptor; assay: Binding affinity for Alpha-1 adrenergic receptor measured by displacing [3H]prazosin from rat cortical membranes
Method in brief: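 Rat cortex membranes labelled with 0.4 nM [3H]prazosin; 10 μM phentolamine defined nonspecific binding. Incubation with competing drugs 45–60 min at 37 °C, then vacuum filtration on glass-fiber filters with ice-chilled buffer wash. IC50 by nonlinear curve fitting (three to seven experiments); Ki via Cheng–Prusoff using KD 0.1 nM for [3H]prazosin.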

[4] = molecular target: T3, Adrenergic receptor alpha-2 (Homo sapiens, UniProt P08913+P18825+P18089); assay: Binding affinity towards Alpha-2 adrenergic receptor in human platelet membranes using [3H]yohimbine; type: cell membranes
T3 sequence (P08913 whole entry): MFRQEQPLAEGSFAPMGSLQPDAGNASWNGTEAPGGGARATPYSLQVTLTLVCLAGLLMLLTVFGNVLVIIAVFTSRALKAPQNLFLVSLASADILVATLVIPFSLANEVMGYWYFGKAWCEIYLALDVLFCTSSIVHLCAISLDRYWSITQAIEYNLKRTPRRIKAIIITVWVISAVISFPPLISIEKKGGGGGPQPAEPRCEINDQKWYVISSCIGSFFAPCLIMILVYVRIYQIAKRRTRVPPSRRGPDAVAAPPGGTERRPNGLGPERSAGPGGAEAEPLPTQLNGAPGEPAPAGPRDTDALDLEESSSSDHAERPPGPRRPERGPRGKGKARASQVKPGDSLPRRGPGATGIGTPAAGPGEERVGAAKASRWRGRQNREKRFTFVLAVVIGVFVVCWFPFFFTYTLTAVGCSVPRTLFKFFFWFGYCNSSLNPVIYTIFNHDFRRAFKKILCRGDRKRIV
T3 sequence (P18825 whole entry): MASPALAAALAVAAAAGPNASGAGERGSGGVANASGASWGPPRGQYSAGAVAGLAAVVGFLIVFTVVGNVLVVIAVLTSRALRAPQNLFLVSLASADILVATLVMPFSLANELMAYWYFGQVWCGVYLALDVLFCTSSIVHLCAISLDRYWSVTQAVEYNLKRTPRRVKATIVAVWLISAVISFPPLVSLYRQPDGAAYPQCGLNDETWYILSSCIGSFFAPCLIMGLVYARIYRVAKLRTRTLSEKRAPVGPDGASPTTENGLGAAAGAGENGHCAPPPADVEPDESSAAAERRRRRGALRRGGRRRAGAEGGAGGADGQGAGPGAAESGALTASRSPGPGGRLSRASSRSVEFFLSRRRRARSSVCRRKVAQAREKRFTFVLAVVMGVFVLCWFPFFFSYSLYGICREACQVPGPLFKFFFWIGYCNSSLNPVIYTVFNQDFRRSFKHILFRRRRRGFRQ
T3 sequence (P18089 whole entry): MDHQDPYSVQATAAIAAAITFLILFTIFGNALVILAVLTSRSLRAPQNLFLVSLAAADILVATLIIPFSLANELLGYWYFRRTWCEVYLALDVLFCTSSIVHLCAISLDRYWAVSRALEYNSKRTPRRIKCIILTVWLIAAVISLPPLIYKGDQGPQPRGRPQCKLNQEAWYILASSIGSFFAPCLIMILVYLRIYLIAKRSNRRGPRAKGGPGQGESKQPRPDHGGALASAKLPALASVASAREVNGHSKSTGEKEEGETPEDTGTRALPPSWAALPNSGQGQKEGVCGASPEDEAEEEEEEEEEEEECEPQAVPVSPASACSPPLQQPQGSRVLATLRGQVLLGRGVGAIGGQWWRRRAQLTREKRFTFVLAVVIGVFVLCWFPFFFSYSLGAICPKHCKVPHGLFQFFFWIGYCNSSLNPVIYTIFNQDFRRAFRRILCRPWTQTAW
Method in brief: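 Human platelet membranes, [3H]yohimbine 3.5 nM; nonspecific binding defined by 100 μM phentolamine. Competition run 45–60 min at 37 °C, stopped by rapid vacuum filtration over glass-fiber filters and ice-chilled buffer washes. IC50 by nonlinear regression, mean of three to seven experiments; converted to Ki with the Cheng–Prusoff equation.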

[5] = molecular target: Beta-2 adrenergic receptor (Homo sapiens, UniProt P07550); assay: Binding affinity towards Beta-2 adrenergic receptor in human peripheral mononuclear leukocyte membranes using [125I]pindolol
Method in brief: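 Membranes from human peripheral blood mononuclear leukocytes bound [125I]pindolol (100 pM); 1 μM (-)-propranolol gave nonspecific binding. 45–60 min at 37 °C with or without competitors, then rapid filtration through glass-fiber filters and ice-cold buffer wash. IC50 from nonlinear fitting over three to seven experiments; Ki by Cheng–Prusoff.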

[6] = molecular target: T2, 5-hydroxytryptamine receptor 1A

Chain of Beta-2 adrenergic receptor (P07550 whole entry): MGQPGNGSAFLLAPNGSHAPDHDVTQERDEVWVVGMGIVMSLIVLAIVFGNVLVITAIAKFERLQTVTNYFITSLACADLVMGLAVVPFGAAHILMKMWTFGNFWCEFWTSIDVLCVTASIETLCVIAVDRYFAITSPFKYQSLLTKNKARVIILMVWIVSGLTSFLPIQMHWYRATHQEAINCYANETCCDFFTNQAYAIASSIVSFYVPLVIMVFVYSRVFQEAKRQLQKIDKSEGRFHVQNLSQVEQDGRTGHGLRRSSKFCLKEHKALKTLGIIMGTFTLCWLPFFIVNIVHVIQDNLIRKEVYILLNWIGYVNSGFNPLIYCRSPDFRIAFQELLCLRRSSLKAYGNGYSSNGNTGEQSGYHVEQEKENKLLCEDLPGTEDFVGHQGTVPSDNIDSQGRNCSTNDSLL

Q: CN(C)CCCn1c(=O)[nH]c2c([nH]c3ccccc32)c1=O was tested. Which Ki [1] did it give?
A: Its Ki is > 100000 nM.

Q: What does the source list for O=c1[nH]c2c([nH]c3ccccc32)c(=O)n1CCN1CCN(c2ccc(Cl)cc2)CC1?
A: Ki [2]: > 100000 nM; Ki [3]: ≥ 10000 nM; Ki [4]: > 100000 nM; Ki [5]: > 100000 nM

Q: With CCOC(=O)N1CCN(CCn2c(=O)[nH]c3c([nH]c4ccccc43)c2=O)CC1 as the molecule, how does the Ki [1] read?
A: The Ki was > 100000 nM.

Q: Which results are given for O=c1[nH]c2c([nH]c3ccccc32)c(=O)n1CCN1CCN(c2ccccc2)CC1?
A: Ki [2]: > 100000 nM; Ki [3]: 1.8 nM; Ki [4]: > 100000 nM; Ki [5]: > 100000 nM

Q: O=c1[nH]c2c([nH]c3ccccc32)c(=O)n1CCN1CCCC1 was tested. Which Ki [1] did it give?
A: Its Ki is > 100000 nM.

Q: Which Ki [1] does the source give for CN(C)CCn1c(=O)[nH]c2c([nH]c3ccccc32)c1=O here?
A: The Ki was > 100000 nM.

Q: For COc1ccccc1N1CCN(CCCn2c(=O)[nH]c3c([nH]c4ccccc43)c2=O)CC1, which Ki [2] is on record?
A: Its Ki is 308 nM.

Q: What about the Ki [3] of the same molecule?
A: Its Ki is 13 nM.

Q: What about the Ki [4] of the same molecule?
A: Its Ki is 55 nM.

Q: What about the Ki [5] of the same molecule?
A: Its Ki is 1180 nM.

Q: With O=c1[nH]c2c([nH]c3ccccc32)c(=O)n1CCN1CCN(c2ccccc2Cl)CC1 as the molecule, how does the Ki [2] read?
A: The Ki was > 100000 nM.

Q: And the Ki [3]?
A: Its Ki is 0.53 nM.

Q: And the Ki [4]?
A: Its Ki is > 100000 nM.

Q: And the Ki [5]?
A: The Ki was > 100000 nM.

Q: O=c1[nH]c2c([nH]c3ccccc32)c(=O)n1CCN1CCOCC1 was tested. Which Ki [1] did it give?
A: Its Ki is > 100000 nM.

Q: For COc1ccccc1N1CCN(CCn2c(=O)c3c(c4ccccc4n3C)n(C)c2=O)CC1, which Ki [2] is on record?
A: The Ki was 1.5 nM.

Q: And the Ki [3]?
A: Its Ki is 0.32 nM.

Q: And the Ki [4]?
A: The Ki was 2215 nM.

Q: How did the Ki [1] turn out when CCN(CC)CCn1c(=O)[nH]c2c([nH]c3ccccc32)c1=O was run?
A: The Ki was > 100000 nM.

Q: Which Ki [1] does the source give for CCN(CC)CCCn1c(=O)[nH]c2c([nH]c3ccccc32)c1=O here?
A: The Ki was > 100000 nM.

Q: Which results are given for COc1ccccc1N1CCN(CCn2c(=O)[nH]c3c([nH]c4ccccc43)c2=O)CC1?
A: Ki [2]: 50 nM; Ki [3]: 0.21 nM; Ki [4]: >= 1000 nM; Ki [5]: > 100000 nM

Q: With COc1ccccc1N1CCNCC1 as the molecule, how does the Ki [2] read?
A: Its Ki is 281 nM.

Q: What about the Ki [1] of the same molecule?
A: The Ki was 3510 nM.

Q: For O=c1[nH]c2c([nH]c3ccccc32)c(=O)n1CCN1CCCCC1, which Ki [1] is on record?
A: The Ki was > 100000 nM.

Q: With COc1ccc(N2CCN(CCn3c(=O)[nH]c4c([nH]c5ccccc54)c3=O)CC2)cc1 as the molecule, how does the Ki [2] read?
A: The Ki was > 100000 nM.

Q: And the Ki [3]?
A: Its Ki is > 5000 nM.

Q: What about the Ki [4] of the same molecule?
A: Its Ki is > 100000 nM.

Q: What about the Ki [5] of the same molecule?
A: The Ki was > 100000 nM.

Q: For O=c1[nH]c2c([nH]c3ccccc32)c(=O)n1CCN1CCNCC1, which Ki [3] is on record?
A: Its Ki is > 100000 nM.

Q: Which results are given for Clc1ccccc1N1CCNCC1?
A: Ki [1]: 710 nM; Ki [6]: 226 nM
